Assay results reported in paper PMC3673019 (Biochemistry, 2012).
Entries after “also recorded” stand apart in the source; their conditions may differ. Where two headings read alike, the source gives them in different places. One block for each compound: values may come before it.

Assays:
eEF-2K [1] = biological target: T1, eEF-2K (Homo sapiens, UniProt O00418); assay type: biochemical
eEF-2K [2] = biological target: T1, eEF-2K; assay: Dose-response inhibition of Pep-S phosphorylation by NH125; assay type: biochemical; details: in the presence of 0.1% triton X-100
TRPM7 = biological target: T2, TRPM7 (Homo sapiens, UniProt Q96QT4); assay: Dose-response inhibition assay against TRPM7; assay type: biochemical; details: 25 nM TRPM7, 500 µM ATP (data not shown)
T2 sequence (Q96QT4 1551-1830): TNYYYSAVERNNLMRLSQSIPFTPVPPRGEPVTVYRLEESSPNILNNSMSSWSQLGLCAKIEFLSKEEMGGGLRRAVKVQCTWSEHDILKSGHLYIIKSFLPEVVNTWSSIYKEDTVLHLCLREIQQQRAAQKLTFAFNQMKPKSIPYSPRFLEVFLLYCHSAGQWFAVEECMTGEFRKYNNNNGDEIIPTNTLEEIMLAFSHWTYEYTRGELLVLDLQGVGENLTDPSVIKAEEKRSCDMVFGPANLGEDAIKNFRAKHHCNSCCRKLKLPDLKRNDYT

ERK2 = ERK2 (Homo sapiens, UniProt P28482); assay: Dose-response inhibition assay against ERK2; assay type: biochemical
Chain of ERK2 (P28482 whole entry, species assumed): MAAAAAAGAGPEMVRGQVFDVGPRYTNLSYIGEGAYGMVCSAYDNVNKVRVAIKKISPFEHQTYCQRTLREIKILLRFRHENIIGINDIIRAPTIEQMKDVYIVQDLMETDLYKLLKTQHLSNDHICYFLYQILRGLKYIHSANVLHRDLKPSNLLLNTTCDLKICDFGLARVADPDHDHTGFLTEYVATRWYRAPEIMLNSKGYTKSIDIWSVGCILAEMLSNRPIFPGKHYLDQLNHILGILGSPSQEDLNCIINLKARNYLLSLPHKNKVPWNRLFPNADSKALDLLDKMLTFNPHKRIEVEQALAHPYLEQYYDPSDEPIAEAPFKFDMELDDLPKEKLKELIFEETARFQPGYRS
Summary of the method: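 Radiometric kinase assay: 2 nM ERK2, 500 µM [γ-32P]-ATP, 20 µM Ets1 substrate, test compound 0–500 µM. IC50 and Hill coefficient came from a dose-response equation fit.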

eEF-2K [3] = biological target: T1, eEF-2K; assay: Phosphorylation of wheat germ EF2 by eEF-2K in vitro; assay type: biochemical
[4] = tested on: MDA-MB-231 breast cancer cells; assay: Western blot of phospho-eEF2; assay type: cell-based; details: 4 µM NH125, 0–12 h
A549 lung cancer cells = assay: Western blot of phospho-eEF2; assay type: cell-based; details: 4 µM NH125, 0–12 h
HEK-293T cells = assay: Western blot of phospho-eEF2; assay type: cell-based; details: 4 µM NH125, 0–12 h
GST-eEF-2K = details: in vitro kinase assay; cited from earlier work
cancer cell lines = details: read-out: EC50, decrease of viability; a number of cancer cell lines; cited from earlier work
C6 glioma cells = details: 1 µM NH125, 12 hours; cited from earlier work
[5] = tested on: human microvascular endothelial cells (HMVECs); details: 200 nM NH125, 2 hour pre-incubation; cited from earlier work
[6] = tested on: eEF2 phosphorylation in the hippocampus; details: 5 mg/kg, 30 minutes, mice; cited from earlier work
[7] = tested on: H1299, PC3, HeLa, H460 and C6 cell lines; details: NH125 for 6 hours; cited from earlier work
eEF-2K [8] = details: cited from earlier work
[9] = cited from earlier work
[10] = varied ATP 12.5–125 µM, fixed Pep-S 50 µM

T1 sequence (O00418 whole entry): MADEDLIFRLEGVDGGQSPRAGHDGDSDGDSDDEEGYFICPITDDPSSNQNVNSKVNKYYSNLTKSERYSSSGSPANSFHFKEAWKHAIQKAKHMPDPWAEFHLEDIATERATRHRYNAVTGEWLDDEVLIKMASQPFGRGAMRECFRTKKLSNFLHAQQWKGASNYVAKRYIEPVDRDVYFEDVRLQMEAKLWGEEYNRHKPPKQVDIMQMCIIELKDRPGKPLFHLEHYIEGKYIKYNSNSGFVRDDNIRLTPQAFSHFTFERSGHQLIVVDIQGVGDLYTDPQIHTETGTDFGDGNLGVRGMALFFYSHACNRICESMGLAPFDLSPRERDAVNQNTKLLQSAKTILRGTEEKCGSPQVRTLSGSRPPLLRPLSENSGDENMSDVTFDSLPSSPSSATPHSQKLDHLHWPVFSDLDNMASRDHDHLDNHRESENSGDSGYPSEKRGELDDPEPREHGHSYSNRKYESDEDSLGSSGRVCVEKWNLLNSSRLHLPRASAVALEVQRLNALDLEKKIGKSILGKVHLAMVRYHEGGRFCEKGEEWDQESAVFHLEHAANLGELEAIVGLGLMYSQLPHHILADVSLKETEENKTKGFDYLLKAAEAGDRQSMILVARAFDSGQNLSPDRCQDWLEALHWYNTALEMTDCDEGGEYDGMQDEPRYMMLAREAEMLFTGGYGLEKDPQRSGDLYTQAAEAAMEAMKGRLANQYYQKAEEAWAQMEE

Compound: Nc1ncnc2c1ncn2[C@@H]1O[C@H](COP(=O)(O)OP(=O)(O)O)[C@@H](O)[C@H]1O [ADP, adenosine diphosphate]
Mechanism of inhibition (eEF-2K [1]; [10]): Competitive ^d | Mechanism of inhibition (eEF-2K [1]; varied Pep-S, fixed ATP 50 µM): Mixed ^g

Compound: CCCCCCCCCCCCCCCC[n+]1ccn(Cc2ccccc2)c1C.[I-] [NH125, 1-benzyl-3-cetyl-2-methylimidazolium iodide]
Hill coefficient (eEF-2K [2]): 1.0 ± 0.28 | Hill coefficient (TRPM7): 1.6 | IC50 (ERK2): 70 µM | Hill coefficient (ERK2; 2 nM ERK2, 500 µM ATP (data not shown)): 3.6 | effect on the rate of phosphorylation of wheat germ eEF2 (eEF-2K [3]; NH125 0–5 µM, 1 µM eEF2, 7.5 µM ATP, 10 nM eEF-2K): no detectable effect; also recorded: failed to inhibit | effect on phosphorylation of wheat germ eEF2 (eEF-2K [3]; NH125 12.5 – 50 µM (Figure S3)): inhibition is observed | levels of eEF-2K and eEF-2 [4]: increase | phospho-eEF2 (Thr-56) level ([4]; versus DMSO): No sign of decrease; also recorded: increased; also recorded: no inhibition was observed; also recorded: did not inhibit | levels of eEF-2K and eEF-2 (A549 lung cancer cells): increase | phospho-eEF2 (Thr-56) level (A549 lung cancer cells; versus DMSO): No sign of decrease; also recorded: increased; also recorded: no inhibition was observed; also recorded: did not inhibit | levels of eEF-2K and eEF-2 (HEK-293T cells): increase | phospho-eEF2 (Thr-56) level (HEK-293T cells; versus DMSO): No sign of decrease; also recorded: increased; also recorded: no inhibition was observed; also recorded: did not inhibit | IC50 (GST-eEF-2K): 0.06 µM | EC50 (cancer cell lines): 1 to 5 µM | phosphorylation of eEF2 (C6 glioma cells): strongly inhibits | resveratrol-induced eEF2 phosphorylation [5]: inhibition | eEF2 phosphorylation in the hippocampus [6]: observable decrease | phosphorylation of eEF-2 [7]: induction; also recorded: induce phosphorylation

Compound: CC(=O)c1c(O)c(C)c(O)c(Cc2c(O)c3c(c(C(=O)/C=C/c4ccccc4)c2O)OC(C)(C)C=C3)c1O [Rottlerin, rottlerin]
kinase selectivity (eEF-2K [8]): nonspecific inhibitor of multiple protein kinases

Compound: O=C1OC(c2cc(I)c(O)c(I)c2)(c2c(I)cc(O)cc2I)c2ccccc21 (stereo not shown) [tetraiodophenolphthalein]
diameter of aggregates [9]: approximately 150 nm

Further lines, results first:

Kd (eEF-2K [1]): 16.2 ± 6.9 µM
Compound: Nc1ncnc2c1ncn2[C@@H]1O[C@H](COP(=O)(O)OP(=O)(O)OP(=O)(O)O)[C@@H](O)[C@H]1O [ATP, adenosine triphosphate]

Mechanism of inhibition (eEF-2K [1]; [10]): Mixed ^g | Mechanism of inhibition (eEF-2K [1]; varied Pep-S, fixed ATP 50 µM): Competitive ^d
Compound: Ac-RKKYKFNEDAERRRFL-NH2 [Pep-I]
